Experimental data taken from ChEMBL document CHEMBL2321839, “Novel limonene and citral based 2,5-disubstituted-1,3,4-oxadiazoles: a natural product coupled approach to semicarbazones for antiepileptic activity” (Bioorg Med Chem Lett, 2013).
The source made the active and inactive calls. The calls are words filed in the database; no cut-off is given here.

Legend:
Mus musculus [1] = experiment: Antiepileptic activity in Swiss albino mouse assessed as protection against maximal-electric shock-induced seizures at 300 mg/kg, ip measured after 4 hrs; type: functional, organism-based; set-up: dose 300 mg/kg
Procedure, shortened: (§1)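 Male Swiss albino mice (18–25 g), compounds given ip at 30, 100 and 300 mg/kg. Seizures induced by maximal electroshock (MES) or subcutaneous pentylenetetrazole (scPTZ). Protection scored at 0.5 and 4.0 h after dosing.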

Mus musculus [2] = experiment: Antiepileptic activity in Swiss albino mouse assessed as protection against maximal-electric shock-induced seizures at 300 mg/kg, ip measured after 0.5 hrs; type: functional, organism-based; set-up: dose 300 mg/kg; procedure, shortened: as §1
Rattus norvegicus [3] = experiment: Antiepileptic activity in ip dosed Wistar rat assessed as protection against scSTY-induced seizures after 4 hrs; type: functional; details: read-out: MED
Procedure, shortened: (§2)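 Male Wistar rats (100–150 g), compounds given ip at 30, 100 and 300 mg/kg. Seizures induced by subcutaneous strychnine (scSTY). Activity read 0.5 and 4.0 h after dosing. Reported as the minimal dose active in at least half of the animals; a dash means no activity at 300 mg/kg.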

Mus musculus [4] = experiment: Neurotoxicity against Swiss albino mouse by rotarod test at 300 mg/kg, ip after 4 hrs; type: toxicity, organism-based; set-up: dose 300 mg/kg, route intraperitoneal; details: in vivo
Procedure, shortened: (§3)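 Acute neurotoxicity tested by rotorod in male Swiss albino mice (18–25 g) given 30, 100 or 300 mg/kg ip. Read at 0.5 and 4.0 h post-dose. Result is the minimal dose causing toxicity in half or more of the animals; a dash means none up to 300 mg/kg.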

Mus musculus [5] = experiment: Neurotoxicity against Swiss albino mouse by rotarod test at 300 mg/kg, ip after 0.5 hrs; type: toxicity, organism-based; set-up: dose 300 mg/kg, route intraperitoneal; details: in vivo; procedure, shortened: as §3
Rattus norvegicus [6] = experiment: Antiepileptic activity in Wistar rat assessed as protection against scSTY-induced seizures at 300 mg/kg, ip measured after 0.5 hrs; type: functional, organism-based; set-up: dose 300 mg/kg; procedure, shortened: as §2
Mus musculus [7] = experiment: Antiepileptic activity in Swiss albino mouse assessed as protection against scPTZ-induced seizures at 300 mg/kg, ip measured after 4 hrs; type: functional, organism-based; set-up: dose 300 mg/kg; procedure, shortened: as §1
Mus musculus [8] = experiment: Antiepileptic activity in Swiss albino mouse assessed as protection against scPTZ-induced seizures at 300 mg/kg, ip measured after 0.5 hrs; type: functional, organism-based; set-up: dose 300 mg/kg; procedure, shortened: as §1
Mus musculus [9] = experiment: Antiepileptic activity in ip dosed Swiss albino mouse assessed as protection against scPTZ-induced seizures after 4 hrs; type: functional; details: read-out: MED; procedure, shortened: as §1
Mus musculus [10] = experiment: Neurotoxicity against ip dosed Swiss albino mouse after 0.5 hrs by rotarod test; type: toxicity, organism-based; details: in vivo; procedure, shortened: as §3
Rattus norvegicus [11] = experiment: Antiepileptic activity in Wistar rat assessed as protection against scSTY-induced seizures at 300 mg/kg, ip measured after 4 hrs; type: functional, organism-based; set-up: dose 300 mg/kg; procedure, shortened: as §2
Mus musculus [12] = experiment: Antiepileptic activity in ip dosed Swiss albino mouse assessed as protection against maximal-electric shock-induced seizures after 4 hrs; type: functional; details: read-out: MED; procedure, shortened: as §1
Mus musculus [13] = experiment: Antiepileptic activity in ip dosed Swiss albino mouse assessed as protection against maximal-electric shock-induced seizures after 0.5 hrs; type: functional; details: read-out: MED; procedure, shortened: as §1
Mus musculus [14] = experiment: Neurotoxicity against ip dosed Swiss albino mouse after 4 hrs by rotarod test; type: toxicity, organism-based; details: in vivo; procedure, shortened: as §3

Row | SMILES | Activity (Mus musculus [1]) | Activity (Mus musculus [2]) | minimal effective dose (Rattus norvegicus [3]) [mg/kg] | Activity (Mus musculus [4]) | Activity (Mus musculus [5]) | Activity (Rattus norvegicus [6]) | Activity (Mus musculus [7]) | Activity (Mus musculus [8]) | minimal effective dose (Mus musculus [9]) [mg/kg] | MTC (Mus musculus [10]) [mg/kg] | Activity (Rattus norvegicus [11]) | minimal effective dose (Mus musculus [12]) [mg/kg] | minimal effective dose (Mus musculus [13]) [mg/kg] | MTC (Mus musculus [14]) [mg/kg]
1 | COc1ccc(-c2nnc(NC(=O)N/N=C/C/C(C)=C\CC=C(C)C)o2)cc1 | inactive | inactive | 300 | Non-toxic | Non-toxic | inactive | inactive | inactive |  |  |  |  |  | 
2 | CC(C)=CC/C=C(/C)C/C=N/NC(=O)Nc1nnc(-c2ccccc2O)o1 | inactive | inactive |  |  |  | inactive |  | inactive | 300 | 300 | inactive |  |  | 
3 | CC(C)=CC/C=C(/C)C/C=N/NC(=O)Nc1nnc(-c2ccc(Cl)cc2)o1 |  |  |  | Non-toxic | Non-toxic | inactive | inactive | inactive |  |  | inactive | 300 | 100 | 
4 | C=C(C)[C@@H]1CC=C(C)/C(=N/NC(=O)Nc2nnc(-c3ccc(OC)cc3)o2)C1 |  | inactive | 300 | Non-toxic | Non-toxic | inactive |  | inactive | 300 |  |  | 300 |  | 
5 | CC(C)=CC/C=C(/C)C/C=N/NC(=O)Nc1nnc(-c2ccc(C)cc2)o1 |  | inactive |  | Non-toxic | Non-toxic | inactive | inactive | inactive |  |  | inactive | 300 |  | 300
6 | C=C(C)[C@@H]1CC=C(C)/C(=N/NC(=O)Nc2nnc(-c3ccc(C)cc3)o2)C1 |  | inactive |  | Non-toxic |  | inactive | inactive | inactive |  | 300 | inactive | 300 |  | 
7 | C=C(C)[C@@H]1CC=C(C)/C(=N/NC(=O)Nc2nnc(-c3cccc(O)c3)o2)C1 | inactive | inactive |  | Non-toxic |  | inactive |  | inactive | 300 | 300 | inactive |  |  | 
8 | CC(C)=CC/C=C(/C)C/C=N/NC(=O)Nc1nnc(-c2ccccc2)o1 | inactive | inactive |  |  | Non-toxic | inactive | inactive | inactive |  |  | inactive |  |  | 300
9 | C=C(C)[C@@H]1CC=C(C)/C(=N/NC(=O)Nc2nnc(-c3ccc(Cl)cc3)o2)C1 |  |  | 300 | Non-toxic | Non-toxic | inactive |  | inactive | 300 |  |  | 300 | 100 | 
10 | C=C(C)[C@@H]1CC=C(C)/C(=N/NC(=O)Nc2nnc(-c3ccccc3)o2)C1 |  | inactive |  |  | Non-toxic | inactive | inactive | inactive |  |  | inactive | 300 |  | 300
11 | CC(C)=CC/C=C(/C)C/C=N/NC(=O)Nc1nnc(-c2ccc(F)cc2)o1 |  | inactive |  |  | Non-toxic | inactive |  | inactive | 300 |  | inactive | 300 |  | 
12 | C=C(C)[C@@H]1CC=C(C)/C(=N/NC(=O)Nc2nnc(-c3ccccc3O)o2)C1 |  | inactive |  |  | Non-toxic | inactive | inactive | inactive |  |  | inactive | 300 |  | 300
